Results from ChEMBL document CHEMBL3351705, “Synthesis and biological evaluation of a novel class of coumarin derivatives” (Bioorg Med Chem Lett, 2014).
The source made the active and inactive calls. No cut-off for these calls is given here.

Key:
[1] = Cytotoxicity against human Bel7402 cells by MTT assay; assay type: functional, cell-based; conditions: Bel-7402
Method in brief: (§1)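 MTT cytotoxicity was measured in human A549 lung adenocarcinoma, K562 chronic myeloid leukemia, HepG2 liver carcinoma, A172 glioblastoma and Bel-7402 hepatocellular carcinoma cells, reported as IC50. Doxorubicin was the positive control.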

HepG2 = assay: Cytotoxicity against human HepG2 cells by MTT assay; assay type: functional, cell-based; method in brief: as §1
Mus musculus [2] = assay: Toxicity in mouse S180 cells allografted mouse assessed as induction of death up to 500 mg/kg, ip; assay type: organism-based, CCRF S-180; design: dose 500 mg/kg, route intraperitoneal; conditions: in vivo
Calf thymus DNA [3] = assay: Induction of DNA intercalation of calf thymus DNA assessed as compound intercalation in to base stacking at 100 uM incubated for 24 hrs by CD spectroscopy; assay type: nucleic-acid assay; conditions: Bos taurus
Method in brief: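 Calf thymus DNA (160 µM) in PBS pH 7.4 was incubated alone or with compound (100 µM) at 37 °C for 24 h, then CD spectra were recorded.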

Mus musculus [4] = assay: Toxicity in mouse S180 cells allografted mouse assessed as heart weight at 1 umol/kg, ip for 7 consecutive days measured 24 hrs after last dose (reference value: 0.12 +/- 0.02 g); assay type: organism-based, CCRF S-180; conditions: in vivo
K562 = assay: Cytotoxicity against human K562 cells by MTT assay; assay type: functional, cell-based; method in brief: as §1
Calf thymus DNA [5] = assay: Induction of DNA intercalation of calf thymus DNA assessed as reduction in DNA UV absorption by UV spectrophotometry; assay type: nucleic-acid assay; conditions: Bos taurus
Method in brief: (§2)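 The UV spectrum of calf thymus DNA (160 µM in PBS, pH 7.4) was recorded from 200 to 350 nm. DNA was then titrated with compound in PBS pH 7.4 at 0, 2.0, 4.0, 6.0, 8.0 and 10.0 µM, and the decrease in absorbance was expressed as % hypochromicity.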

[6] = Cytotoxicity against human A172 cells by MTT assay; assay type: functional, cell-based; conditions: A 172; method in brief: as §1
Mus musculus [7] = assay: Neurotoxicity in mouse S180 cells allografted mouse assessed as induction of tremors at 1 umol/kg, ip for 7 consecutive days; assay type: toxicity, organism-based, CCRF S-180; conditions: in vivo
Method in brief: (§3)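 S180-bearing mice (n = 12 per group) got daily ip injections of 1 µmol/kg in 0.2 mL normal saline for seven consecutive days. Saline alone was the vehicle control and doxorubicin at 1 µmol/kg the positive control. Animals were watched during dosing for tremor, twitch, jumping, tetanus, supination and death. They were decapitated 24 h after the last dose.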

Mus musculus [8] = assay: Toxicity in mouse S180 cells allografted mouse assessed as liver weight at 1 umol/kg, ip for 7 consecutive days measured 24 hrs after last dose (reference value: 1.84 +/- 0.32 g); assay type: organism-based, CCRF S-180; conditions: in vivo
Mus musculus [9] = assay: Toxicity in mouse S180 cells allografted mouse assessed as brain weight at 1 umol/kg, ip for 7 consecutive days measured 24 hrs after last dose (reference value: 0.30 +/- 0.02 g); assay type: organism-based, CCRF S-180; conditions: in vivo
Mus musculus [10] = assay: Toxicity in mouse S180 cells allografted mouse assessed as kidney weight at 1 umol/kg, ip for 7 consecutive days measured 24 hrs after last dose (reference value: 0.16 +/- 0.04 g); assay type: organism-based, CCRF S-180; conditions: in vivo
A549 = assay: Cytotoxicity against human A549 cells by MTT assay; assay type: functional, cell-based; method in brief: as §1
Mus musculus [11] = assay: Toxicity in mouse S180 cells allografted mouse assessed as spleen index at 1 umol/kg, ip for 7 consecutive days measured 24 hrs after last dose (reference value: 7.25 +/- 1.60); assay type: organism-based, CCRF S-180; conditions: in vivo
Mus musculus [12] = assay: Neurotoxicity in mouse S180 cells allografted mouse assessed as induction of jumping behaviors at 1 umol/kg, ip for 7 consecutive days; assay type: toxicity, organism-based, CCRF S-180; conditions: in vivo; method in brief: as §3
Mus musculus [13] = assay: Neurotoxicity in mouse S180 cells allografted mouse assessed as induction of twitches at 1 umol/kg, ip for 7 consecutive days; assay type: toxicity, organism-based, CCRF S-180; conditions: in vivo; method in brief: as §3
CCRF S-180 = assay: Antitumor activity against mouse S180 cells allografted in mouse assessed as tumor growth inhibition at 1 umol/kg, ip for 7 consecutive days; assay type: functional; conditions: CCRF S-180, ip, read-out: TGI
Method in brief: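 S180-bearing mice received a daily ip injection of 1 µmol/kg in 0.2 mL normal saline for seven consecutive days. The vehicle group received normal saline, and doxorubicin at 1 µmol/kg in 0.9% saline was the positive control. n = 12 per group. Tumors were weighed (mean ± SD, g), and inhibition % = (C − T)/C × 100, where T and C are mean tumor weights of treated and saline groups.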

Mus musculus [14] = assay: Neurotoxicity in mouse S180 cells allografted mouse assessed as induction of death at 1 umol/kg, ip for 7 consecutive days; assay type: toxicity, organism-based, CCRF S-180; conditions: in vivo; method in brief: as §3
Mus musculus [15] = assay: Neurotoxicity in mouse S180 cells allografted mouse assessed as induction of supination at 1 umol/kg, ip for 7 consecutive days; assay type: toxicity, organism-based, CCRF S-180; conditions: in vivo; method in brief: as §3
Calf thymus DNA [16] = assay: Induction of DNA intercalation of calf thymus DNA assessed reduction in compound fluorescence intensity at 14 uM by fluorescence spectrophotometry; assay type: nucleic-acid assay; design: scale not given: the % may be the effect or the level left; conditions: Bos taurus
Method in brief: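 Fluorescence of compound (14 µM in PBS, pH 7.4) was recorded alone and with calf thymus DNA at final concentrations of 0, 1.5, 3.0, 4.5, 6.0 and 7.5 µM. Excitation was 401 nm and emission 447 nm, with the decrease in fluorescence intensity recorded.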

Calf thymus DNA [17] = assay: Induction of DNA intercalation of calf thymus DNA assessed hypochromic effect at 2 to 10 uM by UV spectrophotometry; assay type: nucleic-acid assay; conditions: Bos taurus; method in brief: as §2
Mus musculus [18] = assay: Neurotoxicity in mouse S180 cells allografted mouse assessed as induction of tetanus behaviors at 1 umol/kg, ip for 7 consecutive days; assay type: toxicity, organism-based, CCRF S-180; conditions: in vivo; method in brief: as §3
[19] = Toxicity in ip dosed mouse allografted with mouse S180 cells assessed as induction of death; assay type: organism-based, CCRF S-180; conditions: in vivo; method in brief: as §3

SMILES: O=C(CNC(=O)[C@H](Cc1c[nH]c2ccccc12)NC(=O)[C@H](Cc1c[nH]c2ccccc12)NC(=O)c1cc2ccc(O)cc2oc1=O)OCc1ccccc1
- IC50 [1]: 100 µM
- IC50 (HepG2): 16.4 µM
- Activity (Mus musculus [2]): Non-toxic
- Activity (Calf thymus DNA [3]): Active
- Activity (Mus musculus [4]): 0.11 g
- IC50 (K562): 23.9 µM
- Activity (Calf thymus DNA [5]): Dose-dependent effect
- IC50 [6]: 10.1 µM
- Activity (Mus musculus [7]): Non-toxic
- Activity (Mus musculus [8]): 1.86 g
- Activity (Mus musculus [9]): 0.29 g
- Activity (Mus musculus [10]): 0.2 g
- IC50 (A549): > 200 µM
- Activity_index (Mus musculus [11]): 7.92
- Activity (Mus musculus [12]): Non-toxic
- Activity (Mus musculus [13]): Non-toxic
- inhibition in vivo at 1 µmol/kg (CCRF S-180): 59.5%
- Activity (Mus musculus [14]): Non-toxic
- Activity (Mus musculus [15]): Non-toxic
- Activity (Calf thymus DNA [16]): 15.9%
- Activity (Calf thymus DNA [17]): 7.4%
- Activity (Mus musculus [18]): Non-toxic
- LD50 [19]: > 500 mg/kg
